Rows were chosen to be rich in hits. Some 2% of all compounds tested hit in one or more screens of this group.
NTR1 ag: agonists of human neurotensin receptor NTR1; P30989; NTR1-U2OS beta-arrestin-GFP spot imaging, agonist mode; activation, % at 20 µM; hit rate 0.17% among 330,000;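 active = activation at or above 40% of the spot to cytoplasm intensity ratio, with at least 20 cells analyzed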
Beta2AR agonist: activates human beta-2 adrenergic receptor causing internalization; response, % (test concentration not listed); AID 504454; Am2.2-beta2AR cells, FAP receptor internalization, flow cytometry; P07550; hit rate 0.43% among 340,000;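 active = response above a set limit, near 3 SD of response in nonfluorescent compounds, cut at about 42% in these data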
Hep lipid drop: modulators of hepatic lipid droplet formation | AML12 mouse hepatocytes, oleate lipid droplets, BODIPY imaging | inhibition, % at 6.5 µM | hit rate 0.4% among 240,000;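 active = lipid droplet intensity inhibited by at least 50%, with more than 500 cells counted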
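Assay system: AML12 hepatocytes (mouse); Probe or stimulus: oleic acid at 100 µM to induce lipid droplet formation; Dosing: compound at 6.5 µM only; Schedule: compound with oleate, overnight; Detection: fluorescence imaging, 20x objective, two fields per well; Measure: % inhibition of lipid droplet signal.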
H9c2 TAG inh: inhibitors of triacylglycerol accumulation | H9c2 cells, Nile Red lipid (TAG) fluorescence; cells loaded with 200 µM oleic acid | inhibition, % at 12.5 µM | hit rate 0.66% among 230,000;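 active = pattern-corrected inhibition of lipid staining of at least 50% with the nuclear-stain viability signal not falling by more than 50%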
GRK2 inh: human GRK2 inhibition via aptamer displacement; P25098; bead flow cytometry, FAM-aptamer displacement from GRK2; inhibition of aptamer binding, % at 10 µM; hit rate 0.59% among 330,000; AID 488847;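 active = inhibition of aptamer binding above 40%, roughly 3 SD of noise, on plates passing a quality check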;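 note: median bead fluorescence of bound FAM aptamer so fluorescent compounds give negative values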
Target sequence (P25098 whole entry, looked up): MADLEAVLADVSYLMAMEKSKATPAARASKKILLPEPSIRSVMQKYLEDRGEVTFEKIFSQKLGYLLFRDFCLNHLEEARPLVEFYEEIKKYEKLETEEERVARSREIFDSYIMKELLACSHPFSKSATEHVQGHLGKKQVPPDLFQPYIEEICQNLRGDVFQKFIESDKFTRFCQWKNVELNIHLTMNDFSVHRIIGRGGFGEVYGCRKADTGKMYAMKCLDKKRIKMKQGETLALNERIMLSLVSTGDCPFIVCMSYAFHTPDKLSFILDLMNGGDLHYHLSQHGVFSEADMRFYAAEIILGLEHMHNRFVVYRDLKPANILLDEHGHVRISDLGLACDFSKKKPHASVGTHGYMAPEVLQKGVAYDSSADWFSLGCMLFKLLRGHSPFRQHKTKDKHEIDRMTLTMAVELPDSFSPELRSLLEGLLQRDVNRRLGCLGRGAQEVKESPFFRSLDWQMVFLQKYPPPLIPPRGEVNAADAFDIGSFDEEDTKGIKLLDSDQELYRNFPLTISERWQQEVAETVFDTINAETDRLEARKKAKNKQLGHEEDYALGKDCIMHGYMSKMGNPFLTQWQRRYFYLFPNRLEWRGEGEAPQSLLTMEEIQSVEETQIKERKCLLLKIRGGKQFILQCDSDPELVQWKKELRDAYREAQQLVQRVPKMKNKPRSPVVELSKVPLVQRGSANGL
Arrestin-AP2 inh: inhibitors of human beta-arrestin and AP2 interaction; AID 504490; FITC-arrestin peptide / GST-AP2 beads, flow cytometry; AP2 beta2 appendage carries R879A mutation; inhibition, % at 10 µM; hit rate 0.31% among 340,000;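 active = inhibition above a set limit, near 3 SD of compounds lacking own fluorescence, cut at about 54% in these data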
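Material – AP2 appendage R879A on GSH beads · Buffer or medium – PBS with 0.05% Tween 20 and 0.1% BSA · Probe or stimulus – fluorescein-tagged arrestin peptide at 50 nM final · Incubation – compound with beads 12 min RT, then probe 1 h RT · Detection – high-throughput flow cytometry of beads, ex 488, em 535 nm · Evaluation – percent response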
Large screens that a line does not name were inactive; ! = not confirmed by another sample.

CCOC(=O)C(=O)Nc1cccc(C(=O)OCC)c1	Beta2AR agonist 64
CCOC(=O)/C=C/C(=O)OCC(=O)Nc1cccc(Br)c1	Beta2AR agonist 43
O=C(c1ccc(Br)cc1)N(Cc1nc2ccccc2c(=O)[nH]1)C1CCCC1	none
Oc1ccccc1N=N/C(=N/Nc1ccccc1O)c1ccccc1	none (no result: Hep lipid drop)
Cc1cc(=O)oc2ccc(OCC(=O)N(Cc3ccc(F)cc3)Cc3ccco3)cc12	Beta2AR agonist 61
CCCCCCCCCCCCCCCC[n+]1cccc(C(=O)N(CC)CC)c1	H9c2 TAG inh 59!
O=[N+]([O-])c1ccc(N=Nc2ccc(O)c3ccccc23)cc1	H9c2 TAG inh 56 (no result: NTR1 ag, Hep lipid drop, GRK2 inh)
Fc1ccccc1NC(=S)N1CCN(C/C=C/c2ccccc2)CC1	Beta2AR agonist 56 (no result: H9c2 TAG inh)
CCOc1cc(/C=C2/C(=O)ON=C2C)ccc1OCc1ccccc1F	NTR1 ag 75, Beta2AR agonist 77 (no result: Hep lipid drop, H9c2 TAG inh)
Cc1c(C(=O)C(C)C)n(C)c2ccccc12	none (no result: Hep lipid drop)
O=C1/C(=N\S(=O)(=O)c2cccs2)C([n+]2ccccc2)=C([O-])c2ccccc21	H9c2 TAG inh 76
COc1cccc(NC(=O)CNC(=O)N2CC(=O)Nc3ccccc32)c1	none (no result: H9c2 TAG inh)
CC1(C)CC(=O)C(C2C3=C(CC(C)(C)CC3=O)Oc3ccccc32)C(=O)C1 (configuration not stated)	none
Cn1nnnc1N=N/C(=N/Nc1ccccc1)c1ccccc1	H9c2 TAG inh 72
Cc1cc(C)nc(N/N=C/c2ccccc2OCc2ccc([N+](=O)[O-])cc2)n1	Beta2AR agonist 97 (no result: H9c2 TAG inh)
CC1(c2ccccc2)CC(C)(C)N2C(=O)C3(C(C#N)=C(N)Oc4cc(O)ccc43)c3cccc1c32 (configuration not stated)	none (no result: H9c2 TAG inh)
Cc1ccc(-n2nc3cc(C)c(N)cc3n2)cc1	none
Cn1cc(C(=O)c2ccc(Cl)cc2Cl)cc1C(=O)N/N=C(\N)COc1ccc(Cl)cc1	Beta2AR agonist 90
CC(C)(C)c1cc[n+](C2=C([O-])c3ccccc3C(=O)/C2=N\S(=O)(=O)c2cccs2)cc1	H9c2 TAG inh 64
CCCCC(=O)O[C@H]1CC[C@H]2[C@@H]3CCc4cc(O)ccc4[C@H]3CC[C@]12C	Beta2AR agonist 43 (no result: Hep lipid drop)
COCCOC(=O)/C(=C/c1ccc(OC(=O)c2ccccc2)cc1)C(C)=O	Beta2AR agonist 43
COc1ccc(C2=NOC(Cn3nc(C(=O)NCC4CC4)cc3-c3ccccc3)C2)cc1 (configuration not stated)	none (no result: Hep lipid drop)
CC(OC(=O)CCN=C1NS(=O)(=O)c2ccccc21)C(=O)Nc1ccc(N(C)C)cc1 (configuration not stated)	none (no result: Hep lipid drop)
N#CC(C#N)=c1ccc2c(c1)N1C3=C(CCCC3)CC3CCCCC31N=2 (configuration not stated)	H9c2 TAG inh 92
CCOc1ccc(C=NNC(=O)c2cccc3ccccc23)cc1OCC	none (no result: NTR1 ag, Hep lipid drop, GRK2 inh)
O=C(NC1CCCCCC1)C(=O)NC1CC1	none
CCN1c2ccccc2N(C)C1(C)c1ccccc1 (configuration not stated)	Arrestin-AP2 inh 75 (no result: NTR1 ag, H9c2 TAG inh)
COc1ccc(C(=O)NCC(=O)OCc2nc(N)nc(Nc3ccccc3C)n2)cc1	none (no result: Hep lipid drop)
Cc1ccc(NCCN(C)C)c2c(=O)c3cc(O)ccc3sc12	H9c2 TAG inh 63 (no result: NTR1 ag, Hep lipid drop, GRK2 inh)
COc1cccc(C(=O)N=c2sc3c(C)ccc(OC)c3n2C)c1	none
O=C(/C(Br)=C/Nc1cc(Cl)ccc1Cl)C(F)(F)F	GRK2 inh 86
C=CCn1cnc2c(c1=O)c1nc3ccccc3nc1n2/N=C/c1cccc(OC)c1OC	none (no result: Hep lipid drop, H9c2 TAG inh)
CCOC(=O)[C@@H]1[C@H]2COc3cc(OC)ccc3[C@H]2N2C(=O)N(c3ccc(F)cc3)C(=O)[C@@]12C	none (no result: H9c2 TAG inh)
COc1cccc(NC(=O)COC(=O)c2c(C)nn(-c3ccccc3)c2C)c1	none (no result: Hep lipid drop)
COc1ccc(C(=O)N=c2sc3c(C)ccc(OC)c3n2C)cc1OC	Beta2AR agonist 47
CN(C)CCNC(=O)c1ccc(CS(=O)(=O)c2c(Cl)cccc2Cl)o1	none (no result: Hep lipid drop)
O=C(N[C@@H](Cc1ccccc1)C(=O)CCl)OCc1ccccc1	Beta2AR agonist 47 (no result: Hep lipid drop)
CC(=O)c1cc(C(=O)N2CCCC(C(=O)c3ccc(Cl)cc3)C2)cs1 (configuration not stated)	none
CC(=O)N1CCN(C(=O)CCc2cc(C(C)(C)C)c(O)c(C(C)(C)C)c2)CC1	none
CCCc1cc(=O)[nH]c(SCC(=O)N2CC3(C)CC2CC(C)(C)C3)n1 (configuration not stated)	none (no result: Hep lipid drop)

Screening results deposited in PubChem BioAssay by several laboratories.
